Compound activity as filed in PubChem.
Most compounds without a hit are left out; they make up all but 2.9% or so of the library.
SENP1 inh = blocks the human SENP1 SUMO protease catalytic domain | recombinant SENP1 catalytic domain, CyPet-SUMO1-YPet FRET cleavage | inhibition, % at 10 µM | 360,000 tested, 0.21% active | AID 624204;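 active = inhibition at least 30% at 10 µM, raw YFP signal under a set limit, fluorescence ratio 0.5 to 1.5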;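 note: 0% = enzyme with DMSO and 100% = no enzyme wells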
Target sequence (Q9P0U3 419-644 limits assumed): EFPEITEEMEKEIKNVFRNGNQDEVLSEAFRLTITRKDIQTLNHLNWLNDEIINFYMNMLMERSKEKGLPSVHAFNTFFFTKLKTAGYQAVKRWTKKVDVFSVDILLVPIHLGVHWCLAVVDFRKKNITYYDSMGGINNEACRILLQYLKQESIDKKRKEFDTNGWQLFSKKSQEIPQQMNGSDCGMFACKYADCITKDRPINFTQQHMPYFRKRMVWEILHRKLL
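Material – human SENP1 catalytic domain · Input – SENP1 enzyme, 20 pM final · Compound dosing – single concentration of 10 µM compound, 0.5% DMSO final · Timing – enzyme reaction for 50 min at room temperature, dark · Measured by – FRET fluorescence in CFP and YFP emission channels · Control set – no-enzyme wells low, DMSO-plus-enzyme wells high control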
SENP7 block = SENP7 protease inhibition | Q9BQF6 | recombinant SENP7, Z-RLRGG-aminoluciferin luminescence, 40 min | inhibition, % at 5 µM | 330,000 tested, 1.5% active;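 active = inhibition above about 50% at the single test dose, limit read from the data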;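 note: plate controls were DMSO with enzyme for no effect and no enzyme buffer wells for full effect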
SENP8 block-1 = blocks human SENP8 cleavage of Nedd8 substrate. Q96LD8. recombinant SENP8, Nedd8 substrate fluorescence. inhibition, % at 20 µM. 360,000 tested, 0.64% active; in the data active = inhibition mostly above about 40%, no sharp cut-off; inactive = mostly below about 27%
Target sequence (Q96LD8 whole entry, looked up): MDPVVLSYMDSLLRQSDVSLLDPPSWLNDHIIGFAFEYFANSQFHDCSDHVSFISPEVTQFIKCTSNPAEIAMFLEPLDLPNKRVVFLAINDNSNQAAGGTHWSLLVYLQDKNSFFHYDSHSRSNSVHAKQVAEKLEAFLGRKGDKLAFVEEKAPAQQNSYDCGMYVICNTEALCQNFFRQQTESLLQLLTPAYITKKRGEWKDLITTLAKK
Apaf1 inhib = inhibitors of human Apaf-1 apoptosome; reconstituted apoptosome caspase-3 activity, DEVD-Rh110 fluorescence; inhibition, % at 20 µM; 330,000 tested, 0.71% active; AID 489030; active = inhibition of at least 40% at 20 µM;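 note: plate controls were DMSO wells for no effect and DEVD-CHO caspase inhibitor wells for full effect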
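System: Apoptosome proteins | Medium: Hepes pH 7.5 with detergent and BSA | Also added: Cytochrome c trigger plus (Z-DEVD)2-Rh110 caspase-3 substrate | Incubation: 30 min compound preincubation, 50 min activation, room temperature | Detection: Rhodamine 110 fluorescence at Ex 480/Em 540 nm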
SENP8 block-2 = blocks the human protease SENP8. inhibition, % at 10 µM. 330,000 tested, 1.2% active. AID 2540. Q96LD8. purified SENP8, Z-RLRGG-aminoluciferin cleavage, luminescence; in the data active = inhibition above about 50%
SENP6 inh = blocks the human protease SENP6 | Recombinant SENP6 catalytic domain, aminoluciferin luminescence | 330,000 tested, 1.8% active | inhibition, % at 10 µM | AID 2599 | Q9GZR1;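 active = inhibition above about 50% at the single tested dose, limit read from the data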;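 note: plate controls were DMSO wells with enzyme for no effect and DMSO wells lacking enzyme for full effect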
SENP8 conf = human SENP8 inhibition, confirmed | AID 488912 | 6,200 tested, 40% active | Recombinant SENP8, Z-RLRGG-aminoluciferin luminescence, 60 min | shares compounds with SENP7 block | inhibition, % at 12.5 µM;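 active = mean inhibition across replicates above about 50%, limit read from the data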
SENP6 conf = confirmation of human SENP6 protease inhibitors; AID 488915; recombinant SENP6, Z-RLRGG-aminoluciferin luminescence; 6,200 tested, 58% active; inhibition, % at 12.5 µM; shares compounds with SENP7 block
SENP7 confirm = confirmation of human SENP7 protease inhibitors | inhibition, % at 12.5 µM | recombinant SENP7, Z-RLRGG-aminoluciferin luminescence, 40 min | 6,200 tested, 69% active | shares compounds with SENP7 block | AID 488917
Casp3 select = caspase-3 inhibition (SENP selectivity assay); shares compounds with SENP7 block; purified caspase-3, Z-DEVD-aminoluciferin luminescence, 60 min; inhibition, % at 12.5 µM; 6,200 tested, 60% active;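 active = mean inhibition above about 50%, limit read from the data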;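 note: plate controls were enzyme with DMSO for no effect and wells without caspase-3 for full effect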
Target sequence (P42574 28-227 limits assumed): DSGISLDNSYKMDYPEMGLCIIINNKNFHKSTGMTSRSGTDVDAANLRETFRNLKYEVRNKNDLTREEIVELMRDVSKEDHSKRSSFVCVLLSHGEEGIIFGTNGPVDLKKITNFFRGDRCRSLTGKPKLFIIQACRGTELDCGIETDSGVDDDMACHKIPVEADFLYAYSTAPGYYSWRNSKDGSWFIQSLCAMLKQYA
Luc interf = interferes with luciferase luminescence in SENP counter-screen; shares compounds with SENP7 block; Pre-incubated SENP8/Z-RLRGG-aminoluciferin, luciferase luminescence interference; inhibition, % at 12.5 µM; 6,200 tested, 39% active;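 active = mean inhibition above about 50% when retested at one dose, limit read from the data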;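 note: plate controls were DMSO wells with completed reaction for no effect and substrate without enzyme for full effect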
Apaf-1 inh conf2 = Apaf-1 inhibition, single-dose confirmed. shares compounds with Apaf1 inhib. reconstituted apoptosome, caspase-3 DEVD-Rh110 fluorescence. inhibition, % at 20 µM. 1,800 tested, 25% active. AID 504614;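 active = mean inhibition of at least 40% at 20 µM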;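 note: plate controls were DMSO wells for no effect and DEVD-CHO caspase inhibitor control wells for full effect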
Rh110 quench = interferes with Rh110 fluorescence, flagging false Apaf-1 inhibitors; shares compounds with Apaf1 inhib; Rh110 fluorescence interference, quenched caspase reaction; activation (fluorescence interference), % at 20 µM; 1,800 tested, under 10 active;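 active = signal rise of 40% or more at 20 µM, treated as a fluorescence artifact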
Apaf1 inh interf = Apaf-1 inhibitor counter-screen fluorescence artifact. 460 tested, under 10 active. fluorescence interference counterscreen, Apaf-1 assay format. shares compounds with Apaf1 inhib. IC50, µM; call rule not given here
Starred values were filed as active, the others as inactive; i = inactive; x = not tested or not shown.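 Rule for the calls, unless noted: active = mean inhibition above about 50% in the one-dose retest (limit read from the data); inactive = the rest.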

SMILES	SENP1 inh	SENP7 block	SENP8 block-1	Apaf1 inhib	SENP8 block-2	SENP6 inh	SENP8 conf	SENP6 conf	SENP7 confirm	Casp3 select	Luc interf	Apaf-1 inh conf2	Rh110 quench	Apaf1 inh interf
CCc1ccc(NC(=S)Nc2cccc3cnccc23)cc1	-7	64*	-165	89*	83*	92*	10	32	11	2	4	43*	21	>100
O=C(N/N=C/c1ccc(F)cc1)c1cc(-c2ccc3c(c2)OCO3)n[nH]1	4	1	10	-22	-2	-1	x	x	x	x	x	x	x	x
O=c1[nH]c(Nc2ccc(F)cc2)cc2ccccc12	-45	92*	-273	95*	85*	85*	52*	76*	48	10	9	91*	8	>100
Nc1c(C(=O)NCc2ccccc2)c2nc3ccccc3nc2n1CCCN1CCOCC1	-21	22	-410	49*	63*	74*	0	7	-2	-4	-5	32	26	x
Cc1ccc(NC2=C(NCCO)C(=O)c3ccccc3C2=O)cc1	-19	36	-44	78*	47	70*	34	56*	22	16	2	61*	0	>100
O=C1NC[C@@H](CCCCN2C[C@H](Cc3ccccc3)N(CCC3CCCCC3)C(=O)C2=O)N(CC2CCCCC2)C1=O	1	x	15	x	x	x	x	x	x	x	x	x	x	x
O=C(c1ccccc1)c1coc2c1C(=O)c1ccccc1C2=O	4	18	52*	64*	33	85*	23	75*	48	14	15	70*	6	>100
CC(C)Oc1ccc(CN2CCC2(C)C(=O)Nc2cnc3ccccc3c2)cc1 (stereo unspecified)	2	x	-5	x	x	x	x	x	x	x	x	x	x	x
NC(N)=NC(N)=Nc1cccc2ccccc12	-10	66*	12	83*	13	61*	8	6	2	-4	-5	11	5	x
CCc1nc2ccc(C(=O)NCCOc3ccc(OC)cc3)cn2c1N(C)Cc1cccs1	-5	x	0	x	x	x	x	x	x	x	x	x	x	x
COc1ccc(CCNC(=O)COc2ccc3c(C)cc(=O)oc3c2)cc1	-3	-12	-98	1	-9	18	x	x	x	x	x	x	x	x
CCOC(=O)C1CCN(C2=C(NS(=O)(=O)c3ccc(Br)cc3)C(=O)c3ccccc3C2=O)CC1	0	37	50*	68*	16	53*	12	28	-3	7	-1	33	-2	x
CN(Cc1c(F)cccc1Cl)C(=O)c1ccc(COc2ccccc2)cc1	4	7	12	53*	0	-13	x	x	x	x	x	37	7	x
Cc1[nH]c2ccccc2c1C1=CC(=O)C=CC1=O	-6	x	-33	x	x	x	x	x	x	x	x	x	x	x
CN1c2cccc3cccc(c23)N(C)C1(C)C	4	37	-320	46*	12	72*	-3	4	-4	-4	-5	13	-4	x
CN1CCN(c2nc(-c3ccc(C(C)(C)C)cc3)nc3ccccc23)CC1	0	8	32	43*	34	54*	31	28	35	48	21	20	12	x
Cc1ccc(O)c(CNc2cccc3cccnc23)c1	-6	65*	-8	93*	84*	-4	-2	21	16	5	4	38	4	x
O=C(NC1=C(NC2CCS(=O)(=O)C2)C(=O)c2ccccc2C1=O)c1ccccc1 (stereo unspecified)	0	46	87*	88*	60*	86*	1	86*	55*	93*	7	92*	7	>100
Cc1ccc(NC(=S)Nc2cccc3cnccc23)c(C)c1	-3	77*	-70	96*	87*	95*	7	9	-8	2	-1	13	0	x
CC(=O)Nc1cccc(NC(=O)C(=O)NCC(c2ccco2)N2CCc3ccccc3C2)c1 (stereo unspecified)	-2	-17	11	6	-13	-4	x	x	x	x	x	x	x	x
O=C(Nc1nnc(CCc2ccccc2)s1)c1ccc(F)cc1	-4	6	-57	5	-6	9	x	x	x	x	x	x	x	x
C/C(=N\NC(=O)c1ccccc1[N+](=O)[O-])c1c(O)cc(C)oc1=O	1	4	19	-2	3	-11	x	x	x	x	x	x	x	x
O=C1C(=NO)CC(c2ccccc2)N1c1ccccc1 (stereo unspecified)	3	x	7	x	x	x	x	x	x	x	x	x	x	x
COc1ccc2sc3ccccc3c(=O)c2c1OC	-54	-4	-23	8	5	20	x	x	x	x	x	x	x	x
Oc1c(Br)cc(Br)cc1C=Nc1cccnc1	-27	16	-10	79*	24	55*	13	42	26	12	5	36	5	x
SMILES	SENP1 inh	SENP7 block	SENP8 block-1	Apaf1 inhib	SENP8 block-2	SENP6 inh	SENP8 conf	SENP6 conf	SENP7 confirm	Casp3 select	Luc interf	Apaf-1 inh conf2	Rh110 quench	Apaf1 inh interf
O=c1oc(-c2cccs2)nc2sc3c(c12)CCC3	-24	-16	-127	-11	15	23	x	x	x	x	x	x	x	x
COc1ccc(-c2ccc(N3C(c4cc(OC)cc(OC)c4)=Cc4ccc(OC)cc4C3CC(C)=O)cc2)cc1 (stereo unspecified)	-85	x	-390	x	x	x	x	x	x	x	x	x	x	x
CCC1CCCCN1C(=O)CCc1nnc(Cc2cc(OC)ccc2OC)o1 (stereo unspecified)	0	0	26	6	-3	-10	x	x	x	x	x	x	x	x
Oc1ccc(Br)cc1CNc1cccc2cccnc12	-12	70*	-8	90*	80*	78*	9	29	7	2	1	48*	8	>100
CCOc1cc2c(C#N)c(N3CCCCC3)nc(N)c2c(N)n1	-49	29	-327	97*	65*	69*	14	42	26	1	2	37	0	x
COc1cccc(CNc2cccc3cccnc23)c1O	-10	66*	33	71*	80*	79*	-6	11	16	2	14	14	-7	x
